# Source: ChEMBL document CHEMBL1795283, “Dihydro-β-agarofuran sesquiterpenes isolated from Celastrus vulcanicola as potential anti-Mycobacterium tuberculosis multidrug-resistant agents” (2011)
# Key:
# [1] = system: Mycobacterium tuberculosis; assay: Antimycobacterial activity against Mycobacterium tuberculosis isolate 02TBDM039EP097 after 24 hrs by tetrazolium microplate assay; type: functional; conditions: isolate 02TBDM039EP097, 24 h
# Method in brief: (§1)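 TEMA broth microdilution; inoculum from 20–30-day-old slant growth suspended in Tween 80/0.2% BSA, adjusted to McFarland No. 1, final ca. 1.2 × 10⁶ CFU/mL. Compound mixed 1:1 with inoculum, DMSO solvent control; sealed plates incubated 37 °C 5 days, then MTT/Tween 80 added, 24 h 37 °C; yellow-to-purple colour change read. MIC = lowest concentration giving 100% inhibition; means of 3 or 4 replicates.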
# [2] = system: Mycobacterium tuberculosis; assay: Antimycobacterial activity against Mycobacterium tuberculosis H37Rv after 24 hrs by tetrazolium microplate assay; type: functional; method in brief: as §1
Structure (SMILES),MIC [1] [µg/mL],MIC [2] [µg/mL]
CC1(C)O[C@]23[C@H](O)[C@H]1[C@H](O)[C@H](O)[C@]2(C)[C@@H](O)CC[C@]3(C)O,> 25,> 25
CC(=O)O[C@H]1[C@@H]2[C@@H](OC(=O)c3cccnc3)[C@]3(OC2(C)C)[C@H](C)CC[C@H](OC(C)=O)[C@@]3(C)[C@H]1OC(=O)c1ccccc1,25,> 25
CC(=O)O[C@H]1[C@@H]2[C@@H](O)[C@]3(OC2(C)C)[C@H](C)CC[C@H](OC(C)=O)[C@@]3(C)[C@H]1OC(=O)c1ccccc1,> 25,> 25
CC(=O)O[C@H]1CC[C@](C)(O)[C@]23OC(C)(C)[C@H]([C@H](O)[C@H](OC(=O)c4ccccc4)[C@]12C)[C@H]3OC(C)=O,> 25,> 25
CC(=O)O[C@@H]1[C@@H]2[C@@H](OC(=O)c3ccccc3)[C@@]3(OC2(C)C)[C@@](C)([C@@H](OC(C)=O)CC[C@]3(C)O)[C@H]1OC(=O)c1ccccc1,12.5,> 25
CC(=O)O[C@H]1CC[C@](C)(O)[C@]23OC(C)(C)[C@H]([C@H](OC(=O)[C@H](O)[C@@H](O)c4ccccc4)[C@H](OC(=O)c4ccccc4)[C@]12C)[C@H]3O,> 25,> 25
CC(=O)O[C@@H]1[C@@H]2[C@@H](OC(=O)c3cccnc3)[C@@]3(OC2(C)C)[C@@](C)([C@@H](OC(C)=O)CC[C@]3(C)O)[C@H]1OC(=O)c1ccccc1,> 25,> 25
CC(=O)O[C@H]1[C@@H]2[C@@H](OC(C)=O)[C@@]3(OC2(C)C)[C@@](C)([C@@H](OC(C)=O)CC[C@]3(C)O)[C@H]1OC(C)=O,> 25,> 25
CC(=O)O[C@H]1[C@@H]2[C@@H](OC(C)=O)[C@@]3(OC2(C)C)[C@@](C)([C@@H](OC(C)=O)CC[C@]3(C)O)[C@H]1O,> 25,> 25
CC(=O)O[C@H]1[C@@H]2[C@@H](O)[C@@]3(OC2(C)C)[C@@](C)([C@@H](OC(C)=O)CC[C@]3(C)O)[C@H]1O,> 25,> 25
CC(=O)O[C@H]1CC[C@@H](C)[C@]23OC(C)(C)[C@H]([C@H](OC(=O)/C=C\c4ccccc4)[C@H](OC(=O)c4ccccc4)[C@]12C)[C@H]3O,25,> 25
CC(=O)O[C@H]1CC[C@](C)(O)[C@]23OC(C)(C)[C@H]([C@H](OC(=O)/C=C\c4ccccc4)[C@H](OC(=O)c4ccccc4)[C@]12C)[C@H]3O,> 25,> 25
CC(=O)O[C@H]1[C@@H]2[C@@H](OC(=O)c3ccccc3)[C@@]3(OC2(C)C)[C@@](C)([C@@H](OC(C)=O)CC[C@]3(C)O)[C@H]1OC(=O)c1ccccc1,> 25,> 25
CC(=O)O[C@H]1[C@@H]2[C@@H](OC(=O)c3cccnc3)[C@@]3(OC2(C)C)[C@@](C)([C@@H](OC(C)=O)CC[C@]3(C)O)[C@H]1OC(=O)c1ccccc1,> 25,> 25
CC(=O)O[C@H]1CC[C@@H](C)[C@]23OC(C)(C)[C@H](C[C@H](OC(=O)/C=C/c4ccccc4)[C@]12C)[C@H]3OC(C)=O,12.5,> 25
CC(=O)O[C@H]1CC[C@@H](C)[C@]23OC(C)(C)[C@H](C[C@H](OC(=O)/C=C/c4ccccc4)[C@]12C)[C@H]3O,25,> 25
CC(=O)O[C@H]1[C@@H](O)C[C@](C)(O)[C@]23OC(C)(C)[C@H]([C@H](OC(=O)/C=C/c4ccccc4)[C@H](OC(=O)c4ccccc4)[C@]12C)[C@H]3O,> 25,> 25
CC(=O)O[C@H]1CC[C@@H](C)[C@@]23C[C@@H](C[C@H](OC(=O)/C=C/c4ccccc4)[C@]12C)C(C)(C)O3,> 25,> 25
CC(=O)O[C@H]1[C@@H]2[C@@H](OC(=O)c3ccccc3)[C@@]3(OC2(C)C)[C@](C)([C@H]1OC(=O)c1ccccc1)[C@@H](OC(C)=O)[C@@H](O)C[C@]3(C)O,> 25,> 25
CC(=O)O[C@H]1CC[C@@H](C)[C@]23OC(C)(C)[C@H]([C@H](OC(=O)/C=C/c4ccccc4)[C@H](OC(=O)c4ccccc4)[C@]12C)[C@H]3O,12.5,> 25
CC(=O)O[C@H]1CC[C@](C)(O)[C@]23OC(C)(C)[C@H]([C@H](OC(=O)/C=C/c4ccccc4)[C@H](OC(=O)c4ccccc4)[C@]12C)[C@H]3O,12.5,> 25
CC(=O)O[C@H]1CC[C@@H](C)[C@]23OC(C)(C)[C@H](C[C@H](OC(=O)c4ccccc4)[C@]12C)[C@H]3OC(=O)c1ccccc1,6.2,> 25
CC(=O)O[C@H]1CC[C@](C)(O)[C@]23OC(C)(C)[C@H]([C@H](OC(=O)/C=C/c4ccccc4)[C@H](OC(=O)c4ccccc4)[C@]12C)[C@H]3OC(C)=O,12.5,> 25
NNC(=O)c1ccncc1 [ISONIAZID],4,0.125
CC(=O)O[C@H]1CC[C@](C)(O)[C@]23OC(C)(C)[C@H]([C@H](O)[C@H](OC(=O)c4ccccc4)[C@]12C)[C@H]3O [REISSANTIN D],> 25,> 25
CO[C@H]1/C=C/O[C@@]2(C)Oc3c(C)c(O)c4c(O)c(c(/C=N/N5CCN(C)CC5)c(O)c4c3C2=O)NC(=O)/C(C)=C\C=C\[C@H](C)[C@H](O)[C@@H](C)[C@@H](O)[C@@H](C)[C@H](OC(C)=O)[C@@H]1C [RIFAMPIN],> 16,0.063
